{
  "source": "ChEMBL document CHEMBL4229446",
  "about": "“Development of Novel Monoamine Oxidase-B (MAO-B) Inhibitors with Reduced Blood-Brain Barrier Permeability for the Potential Management of Noncentral Nervous System (CNS) Diseases” (J Med Chem, 2018)",
  "format_in_all_cases": "ADME, organism-based",
  "key": {"[1]": {"test": "Cmax in C57BL/6 mouse brain at 23.4 mg/kg, iv administered as single dose measured 24 hrs by UPLC-MS/MS analysis", "design": "dose 23.4 mg/kg, route intravenous", "summary_of_the_method": "(§1)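 21 animals dosed at 0 min, 3 killed per time point (0, 5, 15, 30 min, 1, 4, 24 h). Plasma extracted by protein precipitation/phospholipid removal. Brain homogenized in 50 mM ammonium formate, then extracted in acidified organic solvent. Both quantified by UPLC-MS/MS (MRM), brain ng/g taken as ng/mL. Noncompartmental analysis. Kp = AUClast brain/plasma.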"}, "[2]": {"test": "Tmax in C57BL/6 mouse plasma at 23.4 mg/kg, po administered as single dose measured 24 hrs by UPLC-MS/MS analysis", "summary_of_the_method": "(§2)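 15 animals dosed, 3 killed at each of 1, 2, 4, 6 and 24 h. Plasma and brain homogenate (ammonium formate, acidified organic extraction) assayed by UPLC-MS/MS, brain ng/g taken as ng/mL. Noncompartmental parameters exclude values above/below quantification limit or undetected. Kp = AUClast brain/plasma.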"}, "[3]": {"test": "AUClast in C57BL/6 mouse brain at 23.4 mg/kg, sc administered as single dose measured 24 hrs by UPLC-MS/MS analysis", "design": "dose 23.4 mg/kg, time 0 - last, route subcutaneous", "summary_of_the_method": "as §2"}, "[4]": {"test": "Tmax in C57BL/6 mouse brain at 23.4 mg/kg, sc administered as single dose measured 24 hrs by UPLC-MS/MS analysis", "summary_of_the_method": "as §2"}, "[5]": {"test": "Ratio of AUClast in brain to plasma in C57BL/6 mouse at 23.4 mg/kg, iv administered as single dose measured 24 hrs by UPLC-MS/MS analysis", "summary_of_the_method": "as §1"}, "[6]": {"test": "AUClast in C57BL/6 mouse plasma at 23.4 mg/kg, sc administered as single dose measured 24 hrs by UPLC-MS/MS analysis", "design": "dose 23.4 mg/kg, time 0 - last, route subcutaneous", "summary_of_the_method": "as §2"}, "[7]": {"test": "Tmax in C57BL/6 mouse brain at 23.4 mg/kg, iv administered as single dose measured 24 hrs by UPLC-MS/MS analysis", "summary_of_the_method": "as §1"}, "[8]": {"test": "Ratio of AUClast in brain to plasma in C57BL/6 mouse at 23.4 mg/kg, po administered as single dose measured 24 hrs by UPLC-MS/MS analysis", "summary_of_the_method": "as §2"}, "[9]": {"test": "Tmax in C57BL/6 mouse plasma at 23.4 mg/kg, iv administered as single dose measured 24 hrs by UPLC-MS/MS analysis", "summary_of_the_method": "as §1"}, "[10]": {"test": "AUClast in C57BL/6 mouse brain at 23.4 mg/kg, iv administered as single dose measured 24 hrs by UPLC-MS/MS analysis", "design": "dose 23.4 mg/kg, route intravenous, time 0 - last", "summary_of_the_method": "as §1"}, "[11]": {"test": "AUClast in C57BL/6 mouse plasma at 23.4 mg/kg, po administered as single dose measured 24 hrs by UPLC-MS/MS analysis", "design": "dose 23.4 mg/kg, time 0 - last, route oral", "summary_of_the_method": "as §2"}, "[12]": {"test": "Apparent half-life of the terminal disposition phase in C57BL/6 mouse plasma at 23.4 mg/kg, sc administered as single dose measured 24 hrs by UPLC-MS/MS analysis", "settings": "read-out: t1/2 lambda z (converted)", "summary_of_the_method": "as §2"}, "[13]": {"test": "Tmax in C57BL/6 mouse brain at 24.5 mg/kg, po administered as single dose measured 24 hrs by UPLC-MS/MS analysis", "summary_of_the_method": "(§3)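 Brain portion homogenised in 50 mM ammonium formate with beads, acidified organic extraction, UPLC-MS/MS. ng/g read as ng/mL. Noncompartmental analysis; values above or below quantification limit, or undetected, excluded.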"}, "[14]": {"test": "Cmax in C57BL/6 mouse brain at 24.5 mg/kg, po administered as single dose measured 24 hrs by UPLC-MS/MS analysis", "design": "dose 24.5 mg/kg, route oral", "summary_of_the_method": "(§4)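 15 animals dosed, 3 sacrificed at each of 1, 2, 4, 6 and 24 h. Plasma and brain homogenate were extracted and quantified by UPLC-MS/MS. Parameters came from noncompartmental analysis. Values above or below the limit of quantification, or undetected, were omitted. Kp = AUClast brain/plasma.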"}, "[15]": {"test": "Tmax in C57BL/6 mouse brain at 24.5 mg/kg, sc administered as single dose measured 24 hrs by UPLC-MS/MS analysis", "summary_of_the_method": "as §3"}, "[16]": {"test": "Tmax in C57BL/6 mouse brain at 24.5 mg/kg, iv administered as single dose measured 24 hrs by UPLC-MS/MS analysis", "summary_of_the_method": "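Brains weighed, portion bead-homogenised in 50 mM ammonium formate, extracted in acidified organic solvent, quantified by UPLC-MS/MS. ng/g taken as ng/mL. Tmax from noncompartmental analysis.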"}, "[17]": {"test": "Cmax in C57BL/6 mouse plasma at 24.5 mg/kg, sc administered as single dose measured 24 hrs by UPLC-MS/MS analysis", "design": "dose 24.5 mg/kg, route subcutaneous", "summary_of_the_method": "as §4"}, "[18]": {"test": "Ratio of AUClast in brain to plasma in C57BL/6 mouse at 24.5 mg/kg, po administered as single dose measured 24 hrs by UPLC-MS/MS analysis", "summary_of_the_method": "as §4"}, "[19]": {"test": "Tmax in C57BL/6 mouse plasma at 24.5 mg/kg, sc administered as single dose measured 24 hrs by UPLC-MS/MS analysis", "summary_of_the_method": "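Plasma extracted by protein precipitation/phospholipid removal and measured by UPLC-MS/MS (MRM). Parameters by noncompartmental analysis, omitting values outside quantification limits or undetected.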"}, "[20]": {"test": "Cmax in C57BL/6 mouse plasma at 24.5 mg/kg, po administered as single dose measured 24 hrs by UPLC-MS/MS analysis", "design": "dose 24.5 mg/kg, route oral", "summary_of_the_method": "as §4"}, "[21]": {"test": "Apparent half-life of the terminal disposition phase in C57BL/6 mouse plasma at 24.5 mg/kg, po administered as single dose measured 24 hrs by UPLC-MS/MS analysis", "settings": "read-out: t1/2 lambda z (converted)", "summary_of_the_method": "as §4"}, "[22]": {"test": "AUClast in C57BL/6 mouse brain at 24.5 mg/kg, iv administered as single dose measured 24 hrs by UPLC-MS/MS analysis", "design": "dose 24.5 mg/kg, route intravenous, time 0 - last", "summary_of_the_method": "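21 animals dosed at 0 min, 3 sacrificed at each of 0, 5, 15, 30 min, 1, 4 and 24 h. Plasma was extracted by protein precipitation with phospholipid removal. Brain was weighed, bead-homogenised in 50 mM ammonium formate and extracted in acidified organic solvent. Quantified by UPLC-MS/MS (MRM). Brain ng/g taken as ng/mL. Parameters came from noncompartmental analysis. Kp = AUClast brain/plasma.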"}},
  "data": [
    {"smiles": "CN(CC(=O)O)[C@H](CC#N)Cc1ccc(OCc2ccc(Cl)c(Cl)c2)cc1", "values": [
      {"measurement": "Cmax", "setting": "[1]", "result": 305, "unit": "ng/mL"},
      {"measurement": "Tmax", "setting": "[2]", "result": 1, "unit": "h"},
      {"measurement": "AUC(0-t) at 24 h", "setting": "[3]", "result": 176, "unit": "ng·h/mL"},
      {"measurement": "Tmax", "setting": "[4]", "result": 1, "unit": "h"},
      {"measurement": "Kp at 24 h", "setting": "[5]", "result": 0.004},
      {"measurement": "AUC(0-t) at 24 h", "setting": "[6]", "result": 35100, "unit": "ng·h/mL"},
      {"measurement": "Tmax", "setting": "[7]", "result": 5, "unit": "min"},
      {"measurement": "Kp at 24 h", "setting": "[8]", "result": 0.002},
      {"measurement": "Tmax", "setting": "[9]", "result": 5, "unit": "min"},
      {"measurement": "AUC(0-t) at 24 h", "setting": "[10]", "result": 183, "unit": "ng·h/mL"},
      {"measurement": "AUC(0-t) at 24 h", "setting": "[11]", "result": 73000, "unit": "ng·h/mL"},
      {"measurement": "half-life", "setting": "[12]", "result": 3.62, "unit": "h"}
    ]},
    {"smiles": "C[C@H](Cc1ccc(OCc2ccc(Br)c(Cl)c2)cc1)N(C)CC(=O)O", "values": [
      {"measurement": "Tmax", "setting": "[13]", "result": 6, "unit": "h"},
      {"measurement": "Cmax", "setting": "[14]", "result": 812, "unit": "ng/mL"},
      {"measurement": "Tmax", "setting": "[15]", "result": 6, "unit": "h"},
      {"measurement": "Tmax", "setting": "[16]", "result": 4, "unit": "h"},
      {"measurement": "Cmax", "setting": "[17]", "result": 7110, "unit": "ng/mL"},
      {"measurement": "Kp at 24 h", "setting": "[18]", "result": 0.12},
      {"measurement": "Tmax", "setting": "[19]", "result": 2, "unit": "h"},
      {"measurement": "Cmax", "setting": "[20]", "result": 8530, "unit": "ng/mL"},
      {"measurement": "half-life", "setting": "[21]", "result": 3.59, "unit": "h"},
      {"measurement": "AUC(0-t) at 24 h", "setting": "[22]", "result": 10700, "unit": "ng·h/mL"}
    ]}
  ]
}
